{"source": "paper PMC6404985", "about": "(Cell chemical biology, 2018)", "key": {"[1]": {"system": "BAF-mediated transcriptional repression (Bmi1-luciferase reporter cell line)", "test": "Bmi1-luciferase reporter assay in mouse ESCs", "format": "cell-based", "details": "for activity in the Bmi1 luciferase reporter assays (in words): follow up library", "in_short": "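Mouse ESC Bmi1-luciferase reporter line: 10,000 cells per 384-well in ESC medium, 24 h at 37 °C/5% CO2, then compound added by 100 nL pin transfer alongside a positive control. Each concentration in triplicate; DMSO tolerated to 0.5%. After 24 h treatment, equilibrated 10 min at room temperature, SteadyGlo added for 10 min, luminescence read. EC50 derived.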"}, "latent HIV-1 [2]": {"system": "latent HIV-1", "test": "Ex vivo primary CD4+ T cell model of HIV-1 latency", "format": "cell-based", "details": "24 h treatment", "in_short": "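Healthy-donor CD4+ T cells (buffy coat, Ficoll, RosetteSep negative selection) were spin-infected 24 h after isolation with HXB2 Env-pseudotyped pNL4.3.Luc.R-E- (1200 g, 2 h). After 18 h, cells were washed and cultured with 5 µM saquinavir. Three days later, treated 24 h with 30 µM raltegravir present. Luciferase read-out normalized to total protein, expressed as fold over untreated; Bliss score for combinations.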"}, "latent HIV-1 [3]": {"system": "latent HIV-1", "test": "Second ex vivo model of HIV-1 latency", "format": "cell-based", "details": "24 h", "in_short": "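Healthy-donor CD4+ T cells were polarized for 3 days with 10 ng/ml TGF-β, 1 µg/ml α-IL-4 and αCD3/CD28 beads (1:1). Beads removed, then 4 days in 30 IU/ml rIL-2. Spin-infected 90 min at 1200 g, then kept in rIL-2 plus 5 µM saquinavir. Seven days post-infection, treated 24 h with increasing concentrations plus 30 µM raltegravir. Luciferase RLU normalized to total protein.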"}, "[4]": {"system": "human primary CD4+ T cells", "test": "T cell activation markers CD25 and CD69", "format": "cell-based", "details": "24 and 72 hours, two healthy donors"}, "latent HIV-1 [5]": {"system": "latent HIV-1", "test": "Latency reversal in CD4+ T cells from aviremic HIV-1 infected patients", "format": "cell-based"}, "[6]": {"system": "BAF target genes p21 and c-MYC", "test": "Biomarker mRNA expression of BAF target genes in CD4+ T cells", "format": "cell-based, human", "in_short": "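Human CD4+ T cells, healthy donors: three donors isolated by Ficoll and RosetteSep negative selection, treated in duplicate with 3 µM test compound or DMSO for 16 h. HIV+ patient cells: frozen PBMCs rested overnight, CD4+ enriched twice, rested 6 h, 3 million cells treated with 10 µM compound or DMSO. TRIreagent RNA, random-primed cDNA; p21 and c-MYC mRNA vs control; Student's t test.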"}, "[7]": {"system": "nucleosome occupancy at the HIV-1 5'-LTR", "test": "FAIRE assay in J-Lat 11.1", "format": "cell-based", "details": "J-Lat 11.1, overnight treatment"}, "wild type ESCs": {"system": "wild type ESCs", "test": "Viability of wild type ESCs", "format": "cell-based, mouse", "details": "up to 30 µM, 72 h", "in_short": "(§1)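 2000 cells/well in 384-well plates, pre-incubated 24 h at 37 °C, 5% CO2. Compound added by pin transfer; mitoxantrone (10 µM final) as cytotoxic positive control. Incubated 72 h, equilibrated 15 min to room temperature. CellTiter-Glo diluted 1:1 with PBS (pH 7.4) added, luminescence read. Run at eight doses as a viability counter-screen.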"}, "HepG2 cells": {"system": "HepG2 cells", "test": "Viability assay HepG2", "format": "cell-based, human", "details": "72 h", "in_short": "as §1"}, "HEK293T cells": {"system": "HEK293T cells", "test": "Viability assay HEK293T", "format": "cell-based, human", "details": "72 h", "in_short": "as §1"}, "A549 cells": {"system": "A549 cells", "test": "Viability assay A549", "format": "cell-based, human", "details": "72 h", "in_short": "as §1"}, "[8]": {"system": "latent HIV-1 provirus in J-Lat cells", "test": "J-Lat T-cell line models of HIV-1 latency", "format": "cell-based", "details": "48 h; higher concentrations than in primary cells"}, "[9]": {"system": "BAF target genes (Bmi1, Ring1, Fgf4)", "details": "30 µM, 18 h"}, "ARID1A": {"system": "ARID1A", "test": "Biotin pulldown from ESC lysates, ARID1A", "format": "binding, mouse", "details": "200 µM soluble compound, pulldown with CAM 2–56", "in_short": "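Beads incubated 2 h with cell lysates pre-incubated with DMSO or 200 µM soluble competitor. Beads washed once, boiled in SDS loading buffer, and bound proteins detected by immunoblot.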"}, "latent HIV-1 [10]": {"system": "latent HIV-1", "test": "HIV latency reversal activity of the thiophene hit", "format": "cell-based"}, "[11]": {"details": "CD4+ T cells of three patients, 10 µM"}}, "note": "“Also recorded” adds a separate entry of the source.", "data": [{"smiles": "CO[C@H]1CN(C)C(=O)c2cc(NC(=O)OC(C)C)ccc2OC[C@H](C)N(Cc2ccc(-c3ccccn3)cc2)C[C@@H]1C", "note": "[BRD-K80443127]", "values": [{"measurement": "activity in the Bmi1 luciferase reporter assays (in words)", "setting": "[1]", "value": "high activity"}, {"measurement": "transcription of latent HIV-1 in ex vivo infected primary CD4+ T cells", "setting": "latent HIV-1 [2]", "value": "slightly higher activity at low concentrations; also recorded: triggered HIV transcription"}, {"measurement": "activation in second ex vivo model of HIV-1 latency", "setting": "latent HIV-1 [3]", "value": "activation was confirmed"}, {"measurement": "effect on CD25 and CD69 expression (T cell activation)", "setting": "[4]", "value": "no effect"}, {"measurement": "potentiation of prostratin activity", "setting": "latent HIV-1 [5]; all three patients", "value": "significant potentiation"}, {"measurement": "cell associated HIV mRNA after ex vivo treatment alone", "setting": "latent HIV-1 [5]; in one patient", "value": "significant increase"}, {"measurement": "POL copies when co-treated with prostratin", "setting": "latent HIV-1 [5]; patient 2 and 3, 10 µM with 200 nM prostratin, 24 h", "value": "significant increase"}, {"measurement": "cell associated HIV-1 POL after treatment alone", "setting": "latent HIV-1 [5]; patient 2 and 3, 10 µM, 24 h", "value": "did not result in a significant increase"}, {"measurement": "differential expression of c-MYC and p21", "setting": "[6]; CD4+ T cells of healthy donors, 3 µM, 16 hours", "value": "consistent with BAF inhibition"}, {"measurement": "C-MYC transcripts levels", "setting": "[6]; [11]", "value": "significant decrease"}, {"measurement": "p21 transcripts levels", "setting": "[6]; [11]", "value": "significant decrease"}, {"measurement": "chromatin accessibility at the Nuc-1 position of the 5' LTR", "setting": "[7]", "value": "increased chromatin accessibility"}]}, {"smiles": "CO[C@H]1CN(C)C(=O)c2cc(NC(=O)NC(C)C)ccc2OC[C@H](C)N(Cc2ccc(-c3ccccn3)cc2)C[C@@H]1C", "note": "[BRD-K98645985]", "values": [{"measurement": "activity in the Bmi1 luciferase reporter assays (in words)", "setting": "[1]", "value": "high activity"}, {"measurement": "EC50", "setting": "[1]; read-out: EC50 in the luciferase assay, 24 h compound treatment, re-evaluation of hit", "value": "~2.37", "unit": "µM"}, {"measurement": "toxicity to ESCs", "setting": "wild type ESCs", "value": "no toxicity"}, {"measurement": "toxicity to HepG2 cells", "setting": "HepG2 cells", "value": "no toxicity"}, {"measurement": "toxicity to HEK293T cells", "setting": "HEK293T cells", "value": "no toxicity"}, {"measurement": "toxicity to A549 cells", "setting": "A549 cells", "value": "no toxicity"}, {"measurement": "transcription of latent HIV-1 in ex vivo infected primary CD4+ T cells", "setting": "latent HIV-1 [2]", "value": "triggered HIV transcription"}, {"measurement": "latency reversal in J-Lat cells", "setting": "[8]", "value": "concentration dependent latency reversal"}, {"measurement": "fold decrease in Fgf4", "setting": "[9]", "value": 3.3, "unit": "fold"}, {"measurement": "fold increase in Bmi1", "setting": "[9]", "value": 5, "unit": "fold"}, {"measurement": "fold increase in Ring1", "setting": "[9]", "value": 2.6, "unit": "fold"}]}, {"smiles": "CCC(CC)Nc1c(Nc2ccc3c(c2)C(=O)N(C)C[C@H](OC)[C@@H](C)CN(Cc2ccc(-c4ccccn4)cc2)[C@@H](C)CO3)c(=O)c1=O", "note": "[BRD-K04244835]", "values": [{"measurement": "activity in the Bmi1 luciferase reporter assays (in words)", "setting": "[1]", "value": "low/no activity"}]}, {"smiles": "CO[C@H]1CN(C)C(=O)c2cc(NC(=O)NC(C)C)ccc2OC[C@H](C)N(Cc2ccc(-c3cccnc3)cc2)C[C@@H]1C", "note": "[BRD-K17257309]", "values": [{"measurement": "activity in the Bmi1 luciferase reporter assays (in words)", "setting": "[1]", "value": "moderate activity"}]}, {"smiles": "CO[C@H]1CN(C)C(=O)c2cc(N)ccc2OC[C@H](C)N(Cc2ccc(-c3ccccn3)cc2)C[C@@H]1C", "note": "[BRD-K25923209]", "values": [{"measurement": "activity in the Bmi1 luciferase reporter assays (in words)", "setting": "[1]", "value": "high activity"}, {"measurement": "transcription of latent HIV-1 in ex vivo infected primary CD4+ T cells", "setting": "latent HIV-1 [2]", "value": "triggered HIV transcription"}, {"measurement": "ARID1A enrichment upon preincubation of lysates with soluble competitor", "setting": "ARID1A", "value": "complete reduction"}]}, {"smiles": "CO[C@H]1CN(C)C(=O)c2cc(NC(=O)NC(C)C)ccc2OC[C@H](C)N(Cc2ccccc2)C[C@@H]1C", "note": "[BRD-K13648511]", "values": [{"measurement": "activity in the Bmi1 luciferase reporter assays (in words)", "setting": "[1]", "value": "low/no activity"}]}, {"smiles": "C=CCNc1nc(NCc2cccc(OC)c2)c2sc(-c3ccccc3)cc2n1", "note": "[MLS003122856]", "values": [{"measurement": "HIV latency reversal activity", "setting": "latent HIV-1 [10]", "value": "only moderate HIV latency reversal activity"}]}]}
